Measured values from ChEMBL document CHEMBL4028856, “Discovery of Small Molecules Targeting the Synergy of Cardiac Transcription Factors GATA4 and NKX2-5” (J Med Chem, 2017).
Activity calls are given as the source filed them. No cut-off for these calls is given here.

What was measured:
[1] = target: T1, GATA4/NKX2-5 (Mus musculus) (UniProt Q08369+P42582); assay: (§1) Inhibition of mouse GATA4/NKX2-5 transcriptional synergy expressed in African green monkey COS-1 cells measured after 30 hrs by dual luciferase reporter gene assay; format: cell-based
Summary of the method: (§2)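 COS-1 cells co-transfected (Fugene 6, DNA:reagent 1:3) with p3xNKE-luc, Renilla pRL-TKd238 control, and pMT2-GATA4, pMT2-NKX2-5, both, or empty pMT2; DNA balanced with pMT2. Compounds added 6 h post-transfection in 0.1% DMSO, medium renewed at 24 h, lysis at 30 h. Dual-luciferase read-out, firefly/Renilla normalized to vehicle; duplicate wells.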

GATA4/NKX2-5 = GATA4/NKX2-5 (Mus musculus, UniProt P42582+Q08369); assay: as §1; format: cell-based; summary of the method: as §2
GATA4/NKX2-5, sequence (Q08369 whole entry): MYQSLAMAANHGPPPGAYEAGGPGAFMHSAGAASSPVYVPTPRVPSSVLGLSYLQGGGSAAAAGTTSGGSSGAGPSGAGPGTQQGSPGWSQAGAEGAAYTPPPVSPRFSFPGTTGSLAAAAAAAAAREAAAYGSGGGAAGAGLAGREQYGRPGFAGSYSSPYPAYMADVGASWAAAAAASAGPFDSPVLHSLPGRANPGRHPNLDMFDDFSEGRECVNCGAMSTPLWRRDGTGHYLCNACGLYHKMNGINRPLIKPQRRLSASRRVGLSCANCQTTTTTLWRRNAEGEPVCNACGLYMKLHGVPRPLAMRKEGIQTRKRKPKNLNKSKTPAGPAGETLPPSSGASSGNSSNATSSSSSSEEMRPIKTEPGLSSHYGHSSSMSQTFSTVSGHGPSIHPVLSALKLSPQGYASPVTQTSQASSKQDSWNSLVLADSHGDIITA
GATA4/NKX2-5, sequence (P42582 whole entry): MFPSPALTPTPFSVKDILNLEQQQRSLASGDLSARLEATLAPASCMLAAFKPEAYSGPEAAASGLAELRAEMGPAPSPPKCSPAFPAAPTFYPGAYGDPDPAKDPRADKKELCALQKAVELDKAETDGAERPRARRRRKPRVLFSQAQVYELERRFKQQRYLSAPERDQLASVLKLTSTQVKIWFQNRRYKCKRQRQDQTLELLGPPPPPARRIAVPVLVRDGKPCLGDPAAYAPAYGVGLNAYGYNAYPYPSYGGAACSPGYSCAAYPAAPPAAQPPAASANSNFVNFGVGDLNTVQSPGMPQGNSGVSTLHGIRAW

[2] = target: Transcription factor GATA-4 (Rattus norvegicus) (UniProt P46152); assay: Inhibition of binding of GATA4 to [32P]-double stranded oligonucleotide in neonatal rat ventricular cardiomyocytes at 50 uM measured after 24 hrs by EMSA method
Transcription factor GATA-4 (Rattus norvegicus), sequence (P46152 whole entry): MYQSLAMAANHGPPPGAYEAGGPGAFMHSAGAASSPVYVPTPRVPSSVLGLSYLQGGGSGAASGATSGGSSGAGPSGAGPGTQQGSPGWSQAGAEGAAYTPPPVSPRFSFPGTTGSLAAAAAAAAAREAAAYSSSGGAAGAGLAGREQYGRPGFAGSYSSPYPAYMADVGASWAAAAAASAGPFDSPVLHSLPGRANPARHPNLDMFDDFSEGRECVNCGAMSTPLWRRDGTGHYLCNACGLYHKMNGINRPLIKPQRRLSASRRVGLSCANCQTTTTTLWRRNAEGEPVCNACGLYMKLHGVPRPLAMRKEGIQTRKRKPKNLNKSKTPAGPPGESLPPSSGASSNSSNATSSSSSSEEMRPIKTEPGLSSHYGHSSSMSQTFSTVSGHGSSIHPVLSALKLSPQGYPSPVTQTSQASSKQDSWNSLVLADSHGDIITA
Summary of the method: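 Neonatal rat cardiomyocytes treated 24 h with 50 μM; nuclear extracts incubated 20 min with [α-32P]dCTP Klenow-labeled GATA4- or NKX2-5-site oligonucleotide in HEPES/NaCl/KCl/MgCl2 buffer with poly(dI-dC); 5% native PAGE, phosphorimager; supershift with anti-GATA4/NKX2-5; relative to vehicle, mean ± SD, n = 3–5.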

[3] = target: GATA4/NKX2-5 (Rattus norvegicus) (UniProt P46152+O35767); assay: Inhibition of GATA4/NKX2-5 interaction in neonatal rat ventricular cardiomyocytes assessed as decrease in endothelin-1 induced mRNA level of ANP at 10 uM preincubated for 1 hr followed by endothelin-1 addition measured after 23 hrs by real-time PCR analysis
Summary of the method: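 Neonatal rat ventricular myocytes (2–4-day-old Sprague-Dawley or Wistar), preplated, seeded on 6-well plates, moved to complete serum-free medium next day and cultured 24 h. Compounds (10–100 μM) added 1 h before 100 nM endothelin-1 or none; ANP and BNP mRNA quantified by RT-PCR at 24 h, normalized to 18S RNA, relative to vehicle; mean ± SD, n = 3–6.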

[4] = Induction of apoptosis in endothelin-1 induced neonatal rat ventricular cardiomyocytes at 50 uM measured after 24 hrs by TUNEL assay; format: cell-based; settings: cardiac muscle cell
Summary of the method: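 Neonatal rat cardiomyocytes on 8-well chamber slides treated 24 h at 50 μM; apoptotic cells detected by TUNEL with peroxidase in situ kit.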

[5] = target: Glycogen synthase kinase-3 beta (Homo sapiens) (UniProt P49841); assay: Inhibition of human GSK3-beta at 30 uM
Glycogen synthase kinase-3 beta (Homo sapiens), sequence (P49841 whole entry, looked up): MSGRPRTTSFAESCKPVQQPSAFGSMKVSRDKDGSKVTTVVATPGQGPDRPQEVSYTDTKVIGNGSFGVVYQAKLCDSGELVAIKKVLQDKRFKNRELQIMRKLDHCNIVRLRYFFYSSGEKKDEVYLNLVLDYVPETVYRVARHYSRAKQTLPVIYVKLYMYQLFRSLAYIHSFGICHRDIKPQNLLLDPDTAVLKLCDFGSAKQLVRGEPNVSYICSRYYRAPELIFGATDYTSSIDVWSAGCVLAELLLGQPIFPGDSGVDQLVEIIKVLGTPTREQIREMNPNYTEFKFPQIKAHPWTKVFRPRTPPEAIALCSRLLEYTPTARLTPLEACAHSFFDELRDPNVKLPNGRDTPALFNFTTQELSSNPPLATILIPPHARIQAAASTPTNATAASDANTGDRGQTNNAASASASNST
Summary of the method: (§3)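 48-kinase profiling panel; compounds tested at 30 μM in duplicate.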

[6] = target: Mitogen-activated protein kinase 1 (Homo sapiens) (UniProt P28482); assay: Inhibition of human ERK2 at 30 uM; summary of the method: as §3
Mitogen-activated protein kinase 1 (Homo sapiens), sequence (P28482 whole entry): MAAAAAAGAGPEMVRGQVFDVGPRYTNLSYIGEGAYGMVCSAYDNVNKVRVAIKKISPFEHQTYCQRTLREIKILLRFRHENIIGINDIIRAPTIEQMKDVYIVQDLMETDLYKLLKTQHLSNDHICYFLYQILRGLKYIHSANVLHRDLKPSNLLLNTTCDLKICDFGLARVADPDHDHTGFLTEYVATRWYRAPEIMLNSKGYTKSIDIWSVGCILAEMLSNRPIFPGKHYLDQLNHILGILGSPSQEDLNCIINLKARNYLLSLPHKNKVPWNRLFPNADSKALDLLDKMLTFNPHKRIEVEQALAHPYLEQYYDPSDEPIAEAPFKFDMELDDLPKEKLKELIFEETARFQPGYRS

[7] = target: Parathyroid hormone 2 receptor (Homo sapiens) (UniProt P49190); assay: Antagonist activity at human PTH2 receptor expressed in rat Chem-1 cells assessed as inhibition of TIP-39 induced calcium flux at 10 uM by fluorescence assay; format: functional, cell-based
Parathyroid hormone 2 receptor (Homo sapiens), sequence (P49190 whole entry): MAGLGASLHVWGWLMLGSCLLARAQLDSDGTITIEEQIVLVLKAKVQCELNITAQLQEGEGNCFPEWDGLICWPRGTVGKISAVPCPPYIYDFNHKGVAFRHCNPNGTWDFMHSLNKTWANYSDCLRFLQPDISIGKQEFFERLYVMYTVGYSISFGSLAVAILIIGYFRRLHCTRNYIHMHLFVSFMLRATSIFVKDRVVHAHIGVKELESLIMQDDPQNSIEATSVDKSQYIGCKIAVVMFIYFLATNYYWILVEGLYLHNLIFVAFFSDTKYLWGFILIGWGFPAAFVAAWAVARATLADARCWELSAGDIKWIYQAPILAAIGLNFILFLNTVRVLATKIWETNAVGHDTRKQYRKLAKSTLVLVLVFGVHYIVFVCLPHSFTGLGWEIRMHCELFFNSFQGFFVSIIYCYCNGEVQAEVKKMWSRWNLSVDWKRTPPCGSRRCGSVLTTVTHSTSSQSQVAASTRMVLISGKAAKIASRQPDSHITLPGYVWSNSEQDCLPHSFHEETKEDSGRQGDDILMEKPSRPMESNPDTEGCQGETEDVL
Summary of the method: (§4)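 GPCR profiling panel of cell-based functional assays covering 165 GPCRs; agonist mode tested at 12.5 μM and antagonist mode at 10 μM, in duplicate.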

[8] = target: T1, GATA4/NKX2-5 (Mus musculus); assay: Inhibition of mouse GATA4/FLAG-tagged NKX2-5 interaction expressed in African green monkey COS-1 cells at 100 uM by coimmunoprecipitation method; format: cell-based
Summary of the method: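 FLAG-NKX2-5 and GATA4 lysates from COS-1 cells incubated overnight at 4 °C with anti-FLAG agarose in Tris/NaCl/Triton lysis buffer with protease/phosphatase inhibitors; beads washed thrice, eluted by boiling, SDS-PAGE, immunoblotted for GATA4 and NKX2-5, ECL detection.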

[9] = Induction of necrosis in neonatal rat ventricular cardiomyocytes assessed as release of adenylate kinase at 50 uM measured after 24 hrs by bioluminescence assay; format: cell-based; settings: cardiac muscle cell
Summary of the method: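 Neonatal rat cardiomyocytes treated 24 h at 50 μM; adenylate kinase released into medium measured by ToxiLight bioluminescence on a luminometer; relative to vehicle, mean ± SD, n = 3.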

[10] = target: Cannabinoid receptor 2 (Homo sapiens) (UniProt P34972); assay: Agonist activity at human CB2 receptor expressed in rat hematopoietic Chem-4 cells assessed as induction of calcium flux at 12.5 uM by fluorescence assay; format: functional, cell-based; summary of the method: as §4
Cannabinoid receptor 2 (Homo sapiens), sequence (P34972 whole entry): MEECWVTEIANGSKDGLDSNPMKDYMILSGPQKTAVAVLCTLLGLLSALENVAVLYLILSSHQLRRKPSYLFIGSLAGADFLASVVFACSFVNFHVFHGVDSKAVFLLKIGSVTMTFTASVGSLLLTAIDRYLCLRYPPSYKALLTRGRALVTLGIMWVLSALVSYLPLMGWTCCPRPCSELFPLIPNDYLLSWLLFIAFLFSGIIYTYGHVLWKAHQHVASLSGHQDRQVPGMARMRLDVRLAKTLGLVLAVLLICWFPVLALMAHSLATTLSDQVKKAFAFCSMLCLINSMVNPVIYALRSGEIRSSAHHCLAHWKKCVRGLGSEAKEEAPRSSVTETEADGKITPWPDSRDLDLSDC

[11] = target: Hydroxycarboxylic acid receptor 2 (Homo sapiens) (UniProt Q8TDS4); assay: Agonist activity at human GPR109A expressed in Chem-4 cells assessed as induction of calcium flux at 12.5 uM by fluorescence assay; format: functional, cell-based; summary of the method: as §4
Hydroxycarboxylic acid receptor 2 (Homo sapiens), sequence (Q8TDS4 whole entry): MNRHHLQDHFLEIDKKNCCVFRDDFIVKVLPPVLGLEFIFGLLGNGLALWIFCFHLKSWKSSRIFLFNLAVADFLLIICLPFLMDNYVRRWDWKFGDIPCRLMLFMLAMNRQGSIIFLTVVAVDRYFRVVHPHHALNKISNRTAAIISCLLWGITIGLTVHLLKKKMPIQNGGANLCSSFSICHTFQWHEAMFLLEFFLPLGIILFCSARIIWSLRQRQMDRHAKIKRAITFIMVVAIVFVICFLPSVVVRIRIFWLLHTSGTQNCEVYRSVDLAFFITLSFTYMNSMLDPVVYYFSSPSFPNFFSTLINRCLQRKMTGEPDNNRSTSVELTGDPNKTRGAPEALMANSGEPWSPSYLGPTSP

inhibition [1]: Dose-dependent effect | IC50 (GATA4/NKX2-5): 3 µM | inhibition [2]: 29% | inhibition [3]: 32% | inhibition [5]: inactive | inhibition [6]: inactive | inhibition [7]: 59.5% | inhibition [8]: Active | Activity [10]: inactive | Activity [11]: inactive
SMILES: CCN(CC)c1ccc(NC(=O)c2c(-c3ccccc3)noc2C)cc1
Activity [4]: Non-Toxic | Activity [9]: Non-Toxic
